Reference: ChEMBL document CHEMBL1158160, “Diarylheptanoids, new phytoestrogens from the rhizomes of Curcuma comosa: Isolation, chemical modification and estrogenic activity evaluation” (2008)

Assays:
[1] = system: HeLa; test: Estrogenic activity in human HeLa cells assessed as Bcl-xL gene transcriptional activity at 10 nM after 24 hrs by RT-PCR relative to 17-beta-estradiol; format: functional
Procedure, shortened: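 HeLa cells grown in DMEM with 5% FBS (37 °C, 5% CO2, 24 h), then moved to phenol red-free DMEM with 5% charcoal-stripped FBS for 24 h. Exposed to 10^-8 M compound (final) for 24 h. Controls: 10^-8 M 17β-estradiol, 0.01% DMSO. Total RNA extracted, reverse transcribed. Bcl-xL PCR: 28 cycles (94 °C 30 s, 60 °C 30 s, 72 °C 30 s), same profile as HPRT.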

[2] = system: HeLa; test: Estrogenic activity in human HeLa cells assessed as ERbeta gene transcriptional activity at 10 nM after 24 hrs by RT-PCR relative to 17-beta-estradiol; format: functional
Procedure, shortened: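 Steroid-depleted HeLa cells (24 h in phenol red-free DMEM, 5% charcoal-stripped FBS) treated 24 h with compound at 10^-8 M final. 17β-Estradiol at 10^-8 M was the positive control and 0.01% DMSO the negative. RNA isolated and converted to cDNA. ERβ PCR: 32 cycles (94 °C 30 s, 56 °C 30 s, 72 °C 30 s), final extension 7 min.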

| Structure (SMILES) | Activity [1] [%] | Activity [2] [%] |
| --- | --- | --- |
| O=C(/C=C/c1ccc(O)cc1)CCCCc1ccccc1 | 74.41 | 70.33 |
| O=C(/C=C/C=C/c1ccccc1)CCc1ccc(O)cc1 | 74.54 | 87.75 |
| Oc1ccc(CC[C@@H](O)CC/C=C/c2ccccc2)cc1 | 57.73 | 52.5 |
| Oc1ccc(CC[C@@H](O)CC/C=C/c2ccccc2)cc1O | 45.98 | 51.5 |
| CO[C@@H](CC/C=C/c1ccccc1)CCc1ccccc1 | 72.5 | 74.97 |
| CC(=O)O[C@@H](/C=C/C=C/c1ccccc1)CCc1ccccc1 | 47.96 | 58.36 |
| CC(=O)Oc1ccc(CCC(=O)CC/C=C/c2ccccc2)cc1 | 75.3 | 84 |
| CC(=O)Oc1ccc(CCC(=O)/C=C/C=C/c2ccccc2)cc1 | 49.82 | 68.45 |
| COc1ccc(CCC(=O)CC/C=C/c2ccccc2)cc1 | 71.4 | 58.51 |
| COc1ccc(CCC(=O)/C=C/C=C/c2ccccc2)cc1 | 76.77 | 72 |
| C(=C\C=C\c1ccccc1)/C=C/Cc1ccccc1 | 77.5 | 76.46 |
| O[C@@H](CC/C=C/c1ccccc1)CCc1ccccc1 | 52.85 | 42.48 |
| O=C(/C=C/C=C/c1ccccc1)CCc1ccccc1 | 43.97 | 33.72 |
| O[C@@H](/C=C/C=C/c1ccccc1)CCc1ccccc1 | 62.51 | 75.42 |
| O=C(CC/C=C/c1ccccc1)CCc1ccc(O)cc1 | 78.51 | 90.56 |
| O[C@@H](CCCCc1ccccc1)CCc1ccccc1 | 40 | 37.03 |
| O=C(CCCCc1ccccc1)CCc1ccccc1 | 42.18 | 57.5 |
| O=C(CC/C=C/c1ccccc1)CCc1ccccc1 | 74.3 | 85.45 |
| O=C(/C=C/CCc1ccccc1)CCc1ccc(O)cc1 | 47.08 | 50.86 |
| CC(=O)O[C@@H](CCCCc1ccccc1)CCc1ccccc1 | 55 | 58.97 |
| CC(=O)O[C@@H](CC/C=C/c1ccccc1)CCc1ccccc1 | 71.06 | 75.5 |
| O=c1c(-c2ccc(O)cc2)coc2cc(O)cc(O)c12 [GENISTEIN] | 72.85 | 75.51 |
